Laboratory results published in ChEMBL document CHEMBL1123470, “N-substituent modulation of opiate agonist/antagonist activity in resolved 3-methyl-3-(m-hydroxyphenyl)piperidines” (J Med Chem, 1986).
Counter-ions that a name gives are not always drawn. Activity calls are given as the source filed them. The rule behind the calls is not given here.

Legend:
[1] = biological target: T1, Delta-type opioid receptor (Rattus norvegicus, UniProt P33533); test: Affinity against the Opioid receptor delta 1
T1 sequence (P33533 whole entry): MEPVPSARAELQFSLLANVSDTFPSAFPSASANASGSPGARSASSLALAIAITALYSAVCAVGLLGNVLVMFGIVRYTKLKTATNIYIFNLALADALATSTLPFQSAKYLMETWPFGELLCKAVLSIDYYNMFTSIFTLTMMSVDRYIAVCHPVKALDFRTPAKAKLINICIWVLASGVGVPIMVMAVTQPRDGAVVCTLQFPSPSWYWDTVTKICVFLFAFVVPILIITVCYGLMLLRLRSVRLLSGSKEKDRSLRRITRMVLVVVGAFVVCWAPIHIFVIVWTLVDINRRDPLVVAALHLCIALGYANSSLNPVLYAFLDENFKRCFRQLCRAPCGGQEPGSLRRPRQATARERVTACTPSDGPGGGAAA

Mus musculus [2] = test: Compound was tested for analgesic activity in mouse using mouse writhing test following subcutaneous administration; assay type: functional
Mus musculus [3] = test: Analgesic antagonistic activity in mice using morphine(56.07 umol/kg) induced Straub-tail test after sc administration; assay type: functional
Method in brief: (§1)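 Mice got the test substance, N-allylnormorphine reference, or diluent sc, then immediately 56.07 µmol/kg morphine sulfate sc. The number of mice showing a Straub-tail reaction (tail raised above 45°) was recorded 15–25 min after treatment.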

Mus musculus [4] = test: Compound was tested for analgesic activity in mouse using mouse writhing test after sc administration of compound; assay type: functional
[5] = biological target: Kappa-type opioid receptor (Rattus norvegicus, UniProt P34975); test: Opioid receptor affinity against Opioid receptor kappa 1 by using the curve-fitting program LIGAND
Chain of Kappa-type opioid receptor (P34975 whole entry): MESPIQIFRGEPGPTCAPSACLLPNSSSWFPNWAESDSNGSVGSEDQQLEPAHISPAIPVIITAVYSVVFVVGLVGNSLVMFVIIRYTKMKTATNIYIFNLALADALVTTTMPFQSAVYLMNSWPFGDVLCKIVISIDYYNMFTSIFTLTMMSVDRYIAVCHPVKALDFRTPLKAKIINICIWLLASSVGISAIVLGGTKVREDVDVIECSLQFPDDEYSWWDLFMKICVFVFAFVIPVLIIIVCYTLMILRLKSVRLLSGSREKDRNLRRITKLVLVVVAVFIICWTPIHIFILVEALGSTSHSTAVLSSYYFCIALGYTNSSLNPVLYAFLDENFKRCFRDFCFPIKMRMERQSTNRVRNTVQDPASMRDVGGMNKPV

Mu-type opioid receptor [6] = biological target: T2, Mu-type opioid receptor (Rattus norvegicus, UniProt P33535); test: Mu2 opioid receptor affinity against the receptor site model site 2 (mu2) by using the curve-fitting program LIGAND
T2 sequence (P33535 whole entry): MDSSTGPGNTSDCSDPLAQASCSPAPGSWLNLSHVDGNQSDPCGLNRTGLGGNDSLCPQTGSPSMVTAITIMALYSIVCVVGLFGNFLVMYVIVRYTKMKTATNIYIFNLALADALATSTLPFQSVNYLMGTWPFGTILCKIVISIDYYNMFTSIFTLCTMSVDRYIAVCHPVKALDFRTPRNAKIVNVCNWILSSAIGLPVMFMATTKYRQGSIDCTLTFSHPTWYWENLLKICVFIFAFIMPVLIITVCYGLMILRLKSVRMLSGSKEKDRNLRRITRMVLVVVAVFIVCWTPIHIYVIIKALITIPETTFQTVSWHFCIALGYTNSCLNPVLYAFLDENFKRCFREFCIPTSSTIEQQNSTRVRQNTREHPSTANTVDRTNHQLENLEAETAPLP

[7] = biological target: T1, Delta-type opioid receptor; test: Opioid receptor affinity against the Opioid receptor delta 1 by using the curve-fitting program LIGAND
Mus musculus [8] = test: Compound was tested for narcotic antagonist potency using tail flick test in mouse after sc administration of compound; assay type: functional
Opioid receptor = Opioid receptor (Rattus norvegicus, UniProt P33533+P34975+P33535); test: Opioid receptor affinity against the receptor site model site 5 by using the curve-fitting program LIGAND; assay type: protein assay
Mus musculus [9] = test: Compound was tested for analgesic potency using writhing test in mouse after sc administration of compound; assay type: functional
Mu-type opioid receptor [10] = biological target: T2, Mu-type opioid receptor; test: (§2) Opioid receptor mu 1 affinity against the receptor site model site 1 (mu1) by using the curve-fitting program LIGAND
Method in brief: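 Rat whole-brain homogenate, preincubated 37 °C 1 h, resuspended in Tris pH 7.7 (with 100 mM NaCl when appropriate) at 6.7 mg tissue/mL. […] Triplicate tubes, 25 °C 45 min, then filtration. Self- and cross-competition data were fitted together by multisite LIGAND analysis for site affinities. Values are averages of at least two experiments.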

Mu-type opioid receptor [11] = biological target: T2, Mu-type opioid receptor; test: as §2; remark: listed apart in the source
Mus musculus [12] = test: Compound was tested for narcotic antagonist potency using tail flick test in mouse after sc administration of compound; no significant antagonist activity up to dose of 240-300 umol/kg.; assay type: functional, organism-based
Mus musculus [13] = test: Compound was tested for narcotic antagonist potency using tail flick test in mouse after sc administration of compound; No significant antagonist activity up to dose of 240-300 umol/kg.; assay type: functional, organism-based
Mus musculus [14] = test: Analgesic antagonistic activity in mice using morphine(56.07 umol/kg) induced Straub-tail test after sc administration; No antagonist activity up to 846 umol/ kg; assay type: functional, organism-based; method in brief: as §1
Mus musculus [15] = test: Compound was tested for narcotic antagonist potency using tail flick test in mouse following subcutaneous administration; assay type: functional; details: sc
[16] = Mus musculus, sc, read-out: ED50

CCC1C2C(=O)c3ccc(O)cc3C1(C)CCN2CC1CC1 (stereo unspecified)
Kd [1]: 14 nM

CN1CC[C@]23c4c5ccc(O)c4O[C@H]2[C@@H](O)C=C[C@H]3[C@H]1C5
ED50 (Mus musculus [2]; [16]): 0.81 µmol/kg

CC1(c2cccc(O)c2)CCCN(CCc2ccccc2)C1 (racemic)
AD50 (Mus musculus [3]): 33.94 µM/kg
ED50 (Mus musculus [4]): 14.1 µmol/kg

C=CCN1CCCC(C)(c2cccc(O)c2)C1 (racemic)
AD50 (Mus musculus [3]): 38.83 µM/kg
ED50 (Mus musculus [4]): 418 µmol/kg

Br.CN1CCCC(C)(c2cccc(O)c2)C1 (racemic)
AD50 (Mus musculus [3]): 18.17 µM/kg
ED50 (Mus musculus [4]): 26.9 µmol/kg

CC1(c2cccc(O)c2)CCCN(CC2CC2)C1 (racemic)
AD50 (Mus musculus [3]): 7.5 µM/kg
ED50 (Mus musculus [4]): 83.5 µmol/kg

C=CCN1CCCC(C)(c2cccc(O)c2)C1 (single isomer, unassigned; (+))
Kd [5]: 137 nM
Kd (Mu-type opioid receptor [6]): 370 nM
Kd [7]: 4000 nM
ED50 (Mus musculus [8]): 112 µmol/kg
Kd (Opioid receptor): 3700 nM
ED50 (Mus musculus [9]): 160.94 µM/kg
Kd (Mu-type opioid receptor [10]): 100 nM

CC1(c2cccc(O)c2)CCCN(CC2CC2)C1 (single isomer, unassigned; (+))
ED50 (Mus musculus [8]): 139 µmol/kg

CC1(c2cccc(O)c2)CCCN(CCc2ccccc2)C1 (single isomer, unassigned; (-)) [listing 1 of 2 here]
Kd (Mu-type opioid receptor [11]): 13 nM
Kd [5]: 625 nM
Kd (Mu-type opioid receptor [6]): 130 nM
Kd [7]: 2170 nM
Kd (Opioid receptor): 1390 nM
ED50 (Mus musculus [9]): 18.38 µM/kg

C=CCN1CCCC(C)(c2cccc(O)c2)C1 (single isomer, unassigned; (-)) [listing 1 of 2 here]
Kd (Mu-type opioid receptor [11]): 24 nM
Kd [5]: 370 nM
Kd (Mu-type opioid receptor [6]): 110 nM
Kd [7]: 4000 nM
Kd (Opioid receptor): 1720 nM
ED50 (Mus musculus [9]): 14.34 µM/kg

CC1(c2cccc(O)c2)CCCN(CC2CC2)C1 (single isomer, unassigned; (-)) [listing 1 of 2 here]
ED50 (Mus musculus [9]; [16]): 12.2 µmol/kg

C=CCN1CCCC(C)(c2cccc(O)c2)C1 (single isomer, unassigned; (-)) [listing 2 of 2 here]
ED50 (Mus musculus [12]): inactive

CC1(c2cccc(O)c2)CCCN(CC2CC2)C1 (single isomer, unassigned; (-)) [listing 2 of 2 here]
ED50 (Mus musculus [12]): inactive

CC1(c2cccc(O)c2)CCCN(CCc2ccccc2)C1 (single isomer, unassigned; (-)) [listing 2 of 2 here]
ED50 (Mus musculus [12]): inactive

CN1CCCC(C)(c2cccc(O)c2)C1 (stereo in doubt; (+)-7a)
Kd (Mu-type opioid receptor [11]): 132 nM
Kd [5]: 714 nM
Kd (Mu-type opioid receptor [6]): 1000 nM
Kd [7]: 15900 nM
ED50 (Mus musculus [8]): 101 µmol/kg
Kd (Opioid receptor): 19200 nM
ED50 (Mus musculus [9]): 41.36 µM/kg

CC1(c2cccc(O)c2)CCCN(CCc2ccccc2)C1 (stereo in doubt; (+)-7d)
Kd (Mu-type opioid receptor [11]): 5 nM
Kd [5]: 179 nM
Kd (Mu-type opioid receptor [6]): 6.2 nM
Kd [7]: 588 nM
ED50 (Mus musculus [8]): 13.1 µmol/kg
Kd (Opioid receptor): 26300 nM
ED50 (Mus musculus [9]; [16]): 11.5 µmol/kg

CN1CCCC(C)(c2cccc(O)c2)C1 (stereo in doubt; (-)-7a) [listing 1 of 2 here]
Kd [5]: 625 nM
Kd (Mu-type opioid receptor [6]): 1170 nM
Kd [7]: 30000 nM
Kd (Opioid receptor): 8330 nM
ED50 (Mus musculus [9]; [16]): 25.7 µmol/kg
Kd (Mu-type opioid receptor [10]): 114 nM

CN1CCCC(C)(c2cccc(O)c2)C1 (stereo in doubt; (-)-7a) [listing 2 of 2 here]
ED50 (Mus musculus [13]): inactive

CCOC(=O)C1(c2ccccc2)CCN(C)CC1 [MEPERIDINE HYDROCHLORIDE]
ED50 (Mus musculus [4]): 20.2 µmol/kg
AD50 (Mus musculus [14]): inactive

C=CCN1CC[C@]23c4c5ccc(O)c4O[C@H]2[C@@H](O)C=C[C@H]3[C@H]1C5.Cl [NALORPHINE HYDROCHLORIDE]
AD50 (Mus musculus [3]): 0.71 µM/kg
ED50 (Mus musculus [2]; [16]): 1.4 µmol/kg

C=CCN1CC[C@]23c4c5ccc(O)c4O[C@H]2[C@@H](O)C=C[C@H]3[C@H]1C5 [NALORPHINE]
ED50 (Mus musculus [2]): 1.4 µM/kg
ED50 (Mus musculus [15]): 2.04 µmol/kg
